Laboratory results as given in ChEMBL document CHEMBL1123612, “Studies on histamine H2 receptor antagonists. 2. Synthesis and pharmacological activities of N-sulfamoyl and N-sulfonyl amidine derivatives” (1987).

How the values were obtained:
Canis familiaris [1] = assay: (§1) Reduction in gastric acid secretion under histamine[160 ug/(kg h)] stimulation in anesthetized dogs after intravenous administration; format: functional; details: Canis lupus familiaris, Stomach
Outline: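 Fasted (24 h) mongrel dogs, 8-10 kg, anesthetized with iv pentobarbital (30 mg/kg). Gastric juice acidity titrated with 0.05 N NaOH. Percent inhibition per dose taken from predrug acid output versus minimum output, usually reached within 45 min of dosing. ED50 read from semilog plot of inhibition against dose; two to four dogs per compound.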

[2] = target: Histamine H2 receptor (Cavia porcellus) (UniProt P47747); assay: Histamine H2 receptor antagonist activity (chronotropic response to histamine) in guinea pig right atrium; format: functional, tissue-based; details: Cardiac atrium
Chain of Histamine H2 receptor (Cavia porcellus) (P47747 whole entry): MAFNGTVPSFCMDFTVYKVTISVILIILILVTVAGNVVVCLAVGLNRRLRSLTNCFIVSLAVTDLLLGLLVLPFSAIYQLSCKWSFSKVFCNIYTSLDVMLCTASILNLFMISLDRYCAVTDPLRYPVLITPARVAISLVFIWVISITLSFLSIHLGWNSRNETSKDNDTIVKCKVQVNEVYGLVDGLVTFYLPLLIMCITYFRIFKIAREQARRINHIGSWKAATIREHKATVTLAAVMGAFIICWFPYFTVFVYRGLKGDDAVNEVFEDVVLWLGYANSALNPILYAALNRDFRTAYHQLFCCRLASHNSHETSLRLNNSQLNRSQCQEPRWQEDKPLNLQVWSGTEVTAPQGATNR
Outline: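 Spontaneously beating atrium; rate recorded via force-displacement transducer. Test compound added 10 min before histamine (5 × 10⁻⁶ M), three to four concentrations per compound. Percent inhibition of the histamine-induced rate increase plotted against log concentration; 50% inhibitory dose read from the dose-response curve (means ± SE).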

Canis familiaris [3] = assay: as §1; details: Canis lupus familiaris, Stomach

Row | SMILES | ED50 (Canis familiaris [1]) [mg/kg] | ED50 [2] [nM] | ED50 (Canis familiaris [3]) [mg/kg]
1 | N=C(N)Nc1nc(CSCCC(=N)NS(=O)(=O)NCc2ccccc2)cs1 | 0.0396 | 1100 | 
2 | N=C(N)Nc1nc(CSCCC(=N)NNS(=O)(=O)c2ccccc2)cs1 |  | 8300 | 
3 | CN(C)Nc1nc(CSCCC(=N)NS(N)(=O)=O)cs1 |  | > 100000 | 
4 | NC(N)=Nc1nc(CSCC/C(N)=N/S(N)(=O)=O)cs1 [FAMOTIDINE] | 0.0087 | 270 | 
5 | N=C(N)Nc1nc(CCCCC(=N)NNS(=O)(=O)c2ccccc2)cs1 |  | 23000 | 
6 | CN(C)S(=O)(=O)NC(=N)CCSCc1csc(N=C(N)N)n1.O=C(O)/C=C\C(=O)O | 0.277 | 1400 | 
7 | N=C(N)Nc1nc(C[S+]([O-])CCC(=N)NS(N)(=O)=O)cs1 (configuration not stated) |  | 73000 | 
8 | N=C(N)Nc1nc(CCCCC(=N)NS(=O)(=O)c2ccccc2)cs1 | 0.0194 | 580 | 
9 | N=C(N)Nc1nc(CSCCC(=N)NS(=O)(=O)c2ccc(N)cc2)cs1 | 0.03 | 450 | 
10 | N=C(N)Nc1nc(CCCCC(=N)NS(=O)(=O)NC2CCCCC2)cs1 |  | 1300 | 
11 | N=C(N)Nc1nc(CSCCC(=N)NS(=O)(=O)c2ccccc2)cs1 | 0.0568 | 700 | 
12 | N=C(CCCOc1cccc(CN2CCCCC2)c1)NS(N)(=O)=O |  | 1400 | 
13 | CCCNS(=O)(=O)NC(=N)CCCCc1csc(N=C(N)N)n1 | 0.0266 | 560 | 
14 | N=C(CCSCc1ccccn1)NS(N)(=O)=O |  | > 100000 | 
15 | Cc1[nH]cnc1CSCCC(=N)NS(N)(=O)=O |  | > 100000 | 
16 | CNS(=O)(=O)NC(=N)CCSCc1csc(N=C(N)N)n1 | 0.0366 | 860 | 
17 | CCS(=O)(=O)NC(=N)CCCCc1csc(N=C(N)N)n1 | 0.0244 | 600 | 
18 | CS(=O)(=O)NC(=N)CCSCc1csc(N=C(N)N)n1 |  | 510 | 
19 | N=C(N)Nc1nc(CCCCC(=N)NS(N)(=O)=O)cs1 | 0.0089 | 230 | 
20 | N=C(N)Nc1nc(CCCCC(=N)NS(=O)(=O)c2ccc(N)cc2)cs1 | 0.0101 | 350 | 
21 | C/N=C(\N)Nc1nc(CSCCC(=N)NS(N)(=O)=O)cs1 | 0.0518 | 480 | 
22 | CN(C)Cc1ccc(CSCCC(=N)NS(N)(=O)=O)o1 |  | 17000 | 
23 | N=C(N)Nc1nc(CSCCC(=N)NS(N)(=O)=O)no1 |  | > 100000 | 
24 | CN/C(=N\CCSCc1nc[nH]c1C)NC#N [CIMETIDINE] |  | 2700 | 0.33
